Test results reported in ChEMBL document CHEMBL2434859, “Targeting botulinum A cellular toxicity: a prodrug approach” (J Med Chem, 2013).
Activity calls are given as the source filed them. No cut-off for these calls is given here.

Columns and labels:
[1] = Half life in PBS buffer at 10 to 100 uM by LC/MS analysis; format: physicochemical
Procedure, shortened: (§1)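 Compound at 10–100 μM (1% DMSO) was held in PBS pH 7.4 or neurobasal medium. Aliquots were taken at timed intervals; medium samples were quenched in cold acetonitrile. A deuterated internal standard (1 μM) was added, and samples were read by LC/MS (C8, SIM) against calibration curves. Half-life came from an exponential decay fit.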

[2] = biological target: Botulinum neurotoxin type A (Clostridium botulinum (strain Hall / ATCC 3502 / NCTC 13319 / Type A), UniProt P0DPI1); test: (§2) Inhibition of Clostridium botulinum A Hall BoNT LC/A in human induced pluripotent stem cell-derived neurons assessed as inhibition of intracellular SNAP-25 cleavage after 8 hrs by Western blot analysis; format: cell-based, Clostridium botulinum A str. Hall
Chain of Botulinum neurotoxin type A (P0DPI1 2-448 limits assumed): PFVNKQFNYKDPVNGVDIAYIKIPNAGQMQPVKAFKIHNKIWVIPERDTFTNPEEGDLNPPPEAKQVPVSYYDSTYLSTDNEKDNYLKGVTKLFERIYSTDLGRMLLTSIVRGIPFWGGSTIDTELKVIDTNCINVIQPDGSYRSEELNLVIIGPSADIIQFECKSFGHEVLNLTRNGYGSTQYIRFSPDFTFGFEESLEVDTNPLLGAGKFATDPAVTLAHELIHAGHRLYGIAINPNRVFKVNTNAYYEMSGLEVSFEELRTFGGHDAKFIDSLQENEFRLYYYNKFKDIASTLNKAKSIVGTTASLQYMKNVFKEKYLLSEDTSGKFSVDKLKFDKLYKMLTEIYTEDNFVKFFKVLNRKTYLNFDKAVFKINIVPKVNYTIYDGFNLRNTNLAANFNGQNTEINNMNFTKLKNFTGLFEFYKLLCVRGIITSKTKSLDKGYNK

[3] = Half life in culture media at 10 to 100 uM by LC/MS analysis; format: physicochemical; conditions: for t1/2: 100 µM; procedure, shortened: as §1
[4] = Cytotoxicity against human induced pluripotent stem cell-derived neurons assessed as SNAP-25 level at 25 uM after 8 hrs by Western blot analysis; conditions: induced pluripotent stem cell-derived neuron
[5] = Prodrug conversion in mouse Neuro2a cells assessed as release of AMC and 1-adamantylacetohydroxamic acid at 50 uM after 3 hrs by Alexa Fluor 488-conjugated wheat germ agglutinin/TOTO-3 staining-based laser scanning confocal microscopic analysis; format: ADME, cell-based; conditions: n2a
[6] = biological target: Botulinum neurotoxin type A (Clostridium botulinum (strain Hall / ATCC 3502 / NCTC 13319 / Type A)) (UniProt P0DPI1); test: as §2; format: cell-based; conditions: Clostridium botulinum A str. Hall
Chain of Botulinum neurotoxin type A (Clostridium botulinum (strain Hall / ATCC 3502 / NCTC 13319 / Type A)) (P0DPI1 2-448 limits assumed): as above

[7] = Cellular uptake in golgi apparatus of mouse Neuro2a cell assessed as release of AMC and 1-adamantylacetohydroxamic acid at 50 uM after 3 hrs by Alexa Fluor 488-conjugated wheat germ agglutinin/TOTO-3 staining-based laser scanning confocal microscopic analysis; format: ADME
[8] = biological target: Botulinum neurotoxin type A (Clostridium botulinum (strain Hall / ATCC 3502 / NCTC 13319 / Type A)) (UniProt P0DPI1); test: Inhibition of Clostridium botulinum A Hall BoNT LC/A in human induced pluripotent stem cell-derived neurons assessed as inhibition of intracellular SNAP-25 cleavage after 8 hrs by Western blot analysis in presence of 0.01% Tween-80; format: cell-based; conditions: Clostridium botulinum A str. Hall
[9] = biological target: Botulinum neurotoxin type A (Clostridium botulinum (strain Hall / ATCC 3502 / NCTC 13319 / Type A)) (UniProt P0DPI1); test: Inhibition of Clostridium botulinum A Hall BoNT LC/A in human induced pluripotent stem cell-derived neurons assessed as inhibition of intracellular SNAP-25 cleavage at 25 uM after 8 hrs by Western blot analysis relative to control; format: cell-based; conditions: Clostridium botulinum A str. Hall

Structure (SMILES) | t1/2 [1] | EC50 ([2]; read-out: EC50) | t1/2 [3] | also measured
COc1cc(NC(=O)ONC(=O)CC23CC4CC(CC(C4)C2)C3)cc(OC)c1 | 1.2 h | > 100 µM | 1.6 h | –
O=C(CC12CC3CC(CC(C3)C1)C2)NOC(=O)Nc1ccccc1 | 1.1 h | > 100 µM | 0.76 h | –
COCCN(CCOC)C(=O)ONC(=O)CC12CC3CC(CC(C3)C1)C2 | 164 h | > 100 µM | 48 h | –
O=C(CC12CC3CC(CC(C3)C1)C2)N(O)C(=O)NCc1ccccc1 | – | – | – | Activity [4]: Toxic
O=C(CC12CC3CC(CC(C3)C1)C2)NOC(=O)NCc1ccc(F)cc1 | 11.5 h | 27 µM | 11.5 h | –
O=C(CC12CC3CC(CC(C3)C1)C2)NOC(=O)Nc1ccc(F)cc1 | 0.9 h | > 100 µM | 0.62 h | –
COc1ccc(NC(=O)ONC(=O)CC23CC4CC(CC(C4)C2)C3)cc1 | 1.1 h | > 100 µM | 0.85 h | –
CCNC(=O)ONC(=O)CC12CC3CC(CC(C3)C1)C2 | 27.6 h | > 100 µM | 15.1 h | –
CN(C)C(=O)ONC(=O)CC12CC3CC(CC(C3)C1)C2 | 149 h | > 100 µM | 61 h | –
COc1ccc(CNC(=O)ONC(=O)CC23CC4CC(CC(C4)C2)C3)cc1 | 14 h | 42 µM | 11.2 h | –
CC(C)(C)NC(=O)ONC(=O)CC12CC3CC(CC(C3)C1)C2 | 72 h | – | – | EC50 [2]: ND(toxic)
CC1(C)ON=C(CC23CC4CC(CC(C4)C2)C3)O1 | 3.3 h | > 100 µM | 10.2 h | –
O=C(CC12CC3CC(CC(C3)C1)C2)NOC(=O)N1CCOCC1 | 48 h | 37 µM | 33 h | –
Cc1cc(=O)oc2cc(NC(=O)ONC(=O)CC34CC5CC(CC(C5)C3)C4)ccc12 | – | – | – | Drug metabolism [5]: Active; inhibition [6]: Active; Drug uptake [7]: Active; half-life at up to 100 µM ([3]; culture media): 4.5 h
O=C(CC12CC3CC(CC(C3)C1)C2)NOC(=O)NCc1ccccc1 | 17.6 h | 20 µM | 14.6 h | inhibition [8]: Active; inhibition [6]: Dose-dependent effect; inhibition [9]: 50%
